Measured values reported in ChEMBL document CHEMBL1129059, “Antitumor properties of some 2-[(dimethylamino)methyl]phenylgold(III) complexes” (J Med Chem, 1996).

What was measured:
Type in all cases: functional, organism-based
[1] = tested on: Mus musculus; assay: Compound was evaluated for antitumor activity (T/C) in PNX/109/TC carcinoma Xenograft, at a dosage 10 mg/kg on day 7; parameters: dose 10 mg/kg
Procedure, shortened: (§1)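 PNX/109/TC (CH1) ovarian tumor fragments implanted subcutaneously in the flanks of nude mice. Once tumors were palpable, mice were randomized into 6 per treated group and 10 controls. Dosing was ip in arachis oil on days 0, 7, 14 and 21, at the MTD and two 2-fold dilutions, with tumor dimensions taken on days 0, 7, 14, 21 and 28. T/C is treated RTV over control RTV, with RTV relative to start volume.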

[2] = tested on: Mus musculus; assay: Compound was evaluated for antitumor activity (T/C) in HT1376 carcinoma Xenograft, at a dosage 25 mg/kg on day 14; parameters: dose 25 mg/kg
Procedure, shortened: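 Subcutaneous HT1376 xenografts in nude mice, 6 per treated group and 10 controls. Intraperitoneal dosing as suspensions in 0.5% carboxymethylcellulose/0.9% saline on days 0, 7, 14, 21; tumors measured weekly to day 28. T/C = RTV of treated group / RTV of untreated control group; significance by t-test at the 5% level.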

[3] = tested on: Mus musculus; assay: Compound was evaluated for antitumor activity (RTV) in PNX/109/TC carcinoma Xenograft, at a dosage 10 mg/kg on day 7; parameters: dose 10 mg/kg
Procedure, shortened: (§2)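 PXN/109/TC (CH1) ovarian tumor fragments implanted subcutaneously in nude mice flanks; established palpable tumors, groups of 6 (controls 10). Dosed intraperitoneally as suspension in arachis oil on days 0, 7, 14, 21. Tumors measured days 0, 7, 14, 21, 28. RTV = 100(mean tumor volume at assessment)/(mean start volume).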

[4] = tested on: Mus musculus; assay: Compound was evaluated for antitumor activity (RTV) in HT1376 carcinoma Xenograft, at a dosage 6.25 mg/kg on day 28; parameters: dose 6.25 mg/kg
Procedure, shortened: (§3)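 HT1376 tumor fragments implanted subcutaneously in nude mice flanks; mice with established palpable tumors randomized into groups of 6 (controls 10). Compounds given intraperitoneally as suspensions in 0.5% carboxymethylcellulose in 0.9% saline, on days 0, 7, 14 and 21. Tumor dimensions on days 0, 7, 14, 21, 28. RTV = 100(mean tumor volume at assessment)/(mean start volume).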

[5] = tested on: Mus musculus; assay: Compound was evaluated for antitumor activity (RTV) in PNX/109/TC carcinoma Xenograft, at a dosage 10 mg/kg on day 14; parameters: dose 10 mg/kg; procedure, shortened: as §2
[6] = tested on: Mus musculus; assay: Compound was evaluated for antitumor activity (RTV) in HT1376 carcinoma Xenograft, at a dosage 25 mg/kg on day 21; parameters: dose 25 mg/kg; procedure, shortened: as §3
[7] = tested on: Mus musculus; assay: Compound was evaluated for antitumor activity (RTV) in HT1376 carcinoma Xenograft, at a dosage 25 mg/kg on day 28; parameters: dose 25 mg/kg; procedure, shortened: as §3
[8] = tested on: Mus musculus; assay: Compound was evaluated for antitumor activity (RTV) in HT1376 carcinoma Xenograft, at a dosage 12.5 mg/kg on day 7; parameters: dose 12.5 mg/kg; procedure, shortened: as §3
[9] = tested on: Mus musculus; assay: Compound was evaluated for antitumor activity (T/C) in PNX/109/TC carcinoma Xenograft, at a dosage 20 mg/kg on day 28; parameters: dose 20 mg/kg; procedure, shortened: as §1
[10] = tested on: Mus musculus; assay: Compound was evaluated for antitumor activity (T/C) in HT1376 carcinoma Xenograft, at a dosage 25 mg/kg on day 28; parameters: dose 25 mg/kg
Procedure, shortened: (§4)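 Nude mice carrying subcutaneous flank HT1376 fragments; treatment began once tumors were established and palpable, randomized into groups of 6 treated and 10 control mice. Dosing was ip as a suspension in 0.5% carboxymethylcellulose in 0.9% saline on days 0, 7, 14 and 21, at the MTD and two 2-fold dilutions. Tumors were measured on days 0-28. RTV = 100(mean volume at assessment)/(mean start volume); T/C = treated RTV/control RTV.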

[11] = tested on: Mus musculus; assay: Compound was evaluated for antitumor activity (T/C) in PNX/109/TC carcinoma Xenograft, at a dosage 10 mg/kg on day 21; parameters: dose 10 mg/kg; procedure, shortened: as §1
[12] = tested on: Mus musculus; assay: Compound was evaluated for antitumor activity (T/C) in PNX/109/TC carcinoma Xenograft, at a dosage 5 mg/kg on day 21; parameters: dose 5 mg/kg; procedure, shortened: as §1
[13] = tested on: Mus musculus; assay: Compound was evaluated for antitumor activity (RTV) in PNX/109/TC carcinoma Xenograft, at a dosage 20 mg/kg on day 21; parameters: dose 20 mg/kg; procedure, shortened: as §2
[14] = tested on: Mus musculus; assay: Compound was evaluated for antitumor activity (T/C) in PNX/109/TC carcinoma Xenograft, at a dosage 5 mg/kg on day 7; parameters: dose 5 mg/kg; procedure, shortened: as §1
[15] = tested on: Mus musculus; assay: Compound was evaluated for antitumor activity (T/C) in PNX/109/TC carcinoma Xenograft, at a dosage 20 mg/kg on day 21; parameters: dose 20 mg/kg; procedure, shortened: as §1
[16] = tested on: Mus musculus; assay: Compound was evaluated for antitumor activity (T/C) in HT1376 carcinoma Xenograft, at a dosage 6.25 mg/kg on day 28; parameters: dose 6.25 mg/kg; procedure, shortened: as §4

## Acetato[2-(dimethylamino)methyl]phenyl-C,N]gold-(III)
[1]
  T/C: 0.76
[2]
  T/C: 0.9
[3]
  RTV: 173
[4]
  RTV: 1670
[5]
  RTV: 316
[6]
  RTV: 671
[7]
  RTV: 870
[8]
  RTV: 212
[9]
  T/C: 0.77
[10]
  T/C: 0.6
[11]
  T/C: 1.03
[12]
  T/C: 0.84
[13]
  RTV: 258
[14]
  T/C: 0.69
[15]
  T/C: 0.51
[16]
  T/C: 1.16
